Measurements from ChEMBL document CHEMBL3091454, “Improved Cav2.2 Channel Inhibitors through a gem-Dimethylsulfone Bioisostere Replacement of a Labile Sulfonamide” (ACS Med Chem Lett, 2013).

Columns and labels:
[1] = molecular target: T1, Voltage-dependent N-type calcium channel subunit alpha-1B (Homo sapiens, UniProt Q00975); experiment: Inhibition of Cav2.2-mediated calcium influx in HEK cells at 10 uM by FLIPR assay relative to control; type: cell-based; conditions: HEK293, 1 uM, in the assay text read “at 1 uM” for “at 10 uM”
Method in brief: (§1)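 Cav2.2 calcium-influx FLIPR assay; compounds screened for percent inhibition at single concentration, active ones titrated for IC50; values averaged over n ≥ 3.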
Target sequence in this assay (Q00975 whole entry, looked up): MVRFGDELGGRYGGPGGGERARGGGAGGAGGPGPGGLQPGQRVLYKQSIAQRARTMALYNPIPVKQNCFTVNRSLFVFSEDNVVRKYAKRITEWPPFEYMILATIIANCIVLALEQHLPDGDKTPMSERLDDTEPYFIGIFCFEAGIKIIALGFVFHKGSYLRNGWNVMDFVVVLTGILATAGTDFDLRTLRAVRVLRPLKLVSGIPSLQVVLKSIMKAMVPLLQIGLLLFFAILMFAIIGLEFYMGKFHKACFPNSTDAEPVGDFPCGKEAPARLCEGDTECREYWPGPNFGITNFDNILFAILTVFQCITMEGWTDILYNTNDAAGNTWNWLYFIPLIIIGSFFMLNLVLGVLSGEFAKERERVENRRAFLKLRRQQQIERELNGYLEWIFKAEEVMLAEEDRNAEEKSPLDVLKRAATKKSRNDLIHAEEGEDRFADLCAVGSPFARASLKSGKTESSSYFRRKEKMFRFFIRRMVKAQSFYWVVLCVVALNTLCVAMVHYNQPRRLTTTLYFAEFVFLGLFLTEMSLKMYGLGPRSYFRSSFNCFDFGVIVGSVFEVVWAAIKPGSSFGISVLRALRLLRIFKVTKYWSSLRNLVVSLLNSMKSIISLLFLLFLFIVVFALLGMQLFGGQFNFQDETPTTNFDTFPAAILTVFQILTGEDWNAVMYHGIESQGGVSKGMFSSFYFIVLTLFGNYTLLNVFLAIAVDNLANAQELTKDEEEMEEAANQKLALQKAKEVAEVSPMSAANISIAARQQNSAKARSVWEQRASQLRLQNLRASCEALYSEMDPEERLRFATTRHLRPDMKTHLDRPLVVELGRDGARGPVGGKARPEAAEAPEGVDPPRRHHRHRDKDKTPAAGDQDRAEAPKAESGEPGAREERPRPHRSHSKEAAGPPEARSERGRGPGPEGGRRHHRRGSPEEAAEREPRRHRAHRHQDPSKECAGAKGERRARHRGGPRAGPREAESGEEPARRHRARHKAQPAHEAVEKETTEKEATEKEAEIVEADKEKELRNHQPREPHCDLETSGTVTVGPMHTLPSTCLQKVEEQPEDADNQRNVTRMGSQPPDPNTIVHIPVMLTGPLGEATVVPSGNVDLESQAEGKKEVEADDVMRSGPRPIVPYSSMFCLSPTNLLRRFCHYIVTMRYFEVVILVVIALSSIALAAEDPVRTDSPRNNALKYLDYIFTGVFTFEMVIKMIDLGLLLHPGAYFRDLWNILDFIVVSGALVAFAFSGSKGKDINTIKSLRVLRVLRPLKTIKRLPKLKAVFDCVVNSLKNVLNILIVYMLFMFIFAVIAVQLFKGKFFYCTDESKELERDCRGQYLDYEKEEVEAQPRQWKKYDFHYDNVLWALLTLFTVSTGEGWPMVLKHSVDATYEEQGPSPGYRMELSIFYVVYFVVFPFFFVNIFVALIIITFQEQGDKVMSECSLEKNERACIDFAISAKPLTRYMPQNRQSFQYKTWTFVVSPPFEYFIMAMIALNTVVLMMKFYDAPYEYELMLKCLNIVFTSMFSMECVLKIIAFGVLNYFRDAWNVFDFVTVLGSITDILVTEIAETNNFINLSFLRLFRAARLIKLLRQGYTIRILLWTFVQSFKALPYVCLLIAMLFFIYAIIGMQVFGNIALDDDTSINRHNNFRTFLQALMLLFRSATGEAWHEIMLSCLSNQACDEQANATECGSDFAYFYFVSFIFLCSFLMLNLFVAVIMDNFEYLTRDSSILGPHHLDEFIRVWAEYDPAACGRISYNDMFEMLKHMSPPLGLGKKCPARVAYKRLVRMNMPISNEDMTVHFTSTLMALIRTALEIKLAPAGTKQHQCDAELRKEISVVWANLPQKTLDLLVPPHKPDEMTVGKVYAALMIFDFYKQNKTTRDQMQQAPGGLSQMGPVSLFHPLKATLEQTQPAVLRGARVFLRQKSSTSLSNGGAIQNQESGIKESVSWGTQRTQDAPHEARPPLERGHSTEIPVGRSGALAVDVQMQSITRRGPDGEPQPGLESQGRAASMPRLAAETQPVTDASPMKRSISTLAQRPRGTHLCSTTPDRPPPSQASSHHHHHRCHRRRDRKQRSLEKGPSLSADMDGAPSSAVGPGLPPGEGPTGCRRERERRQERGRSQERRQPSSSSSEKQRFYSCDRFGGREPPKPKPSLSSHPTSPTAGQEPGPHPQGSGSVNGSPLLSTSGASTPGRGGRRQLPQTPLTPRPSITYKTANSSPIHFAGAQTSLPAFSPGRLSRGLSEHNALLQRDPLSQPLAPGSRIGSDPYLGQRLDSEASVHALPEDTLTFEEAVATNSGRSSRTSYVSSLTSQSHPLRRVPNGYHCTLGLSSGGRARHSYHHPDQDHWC

[2] = molecular target: T2, Nuclear receptor subfamily 1 group I member 2 (Homo sapiens, UniProt O75469); experiment: Activation of PXR (unknown origin)
T2 sequence (O75469 whole entry): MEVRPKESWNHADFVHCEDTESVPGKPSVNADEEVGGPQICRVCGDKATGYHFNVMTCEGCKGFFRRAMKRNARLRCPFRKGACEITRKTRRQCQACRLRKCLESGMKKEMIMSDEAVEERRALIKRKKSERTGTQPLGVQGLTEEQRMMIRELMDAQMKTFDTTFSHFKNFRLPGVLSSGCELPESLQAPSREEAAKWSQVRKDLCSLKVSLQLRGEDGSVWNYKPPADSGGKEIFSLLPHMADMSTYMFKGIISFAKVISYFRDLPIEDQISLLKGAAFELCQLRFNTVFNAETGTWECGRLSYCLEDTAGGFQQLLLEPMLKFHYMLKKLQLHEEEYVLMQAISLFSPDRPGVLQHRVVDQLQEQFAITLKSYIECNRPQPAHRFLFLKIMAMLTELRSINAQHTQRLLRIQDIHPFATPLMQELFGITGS

CYP3A4 = CYP3A4 (Homo sapiens, UniProt P08684); experiment: Inhibition of CYP3A4 (unknown origin) at 10 uM relative to control; type: ADME
[3] = molecular target: T1, Voltage-dependent N-type calcium channel subunit alpha-1B; experiment: Inhibition of Cav2.2-mediated calcium influx in HEK cells by FLIPR assay; type: cell-based, HEK293; method in brief: as §1
Target sequence in this assay (Q00975 whole entry): as the sequence (Q00975 whole entry, looked up) above

hERG (KCNH2) = hERG (KCNH2) (Homo sapiens, UniProt Q12809); experiment: Displacement of [35S]MK-499 from human ERG at 10 uM relative to control; conditions: probe [35S]MK-499
Method in brief: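 hERG binding assessed by displacement of [35S]MK-499; percent inhibition at 10 μM test compound.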

Liver microsome [4] = experiment: Drug metabolism in human liver microsomes assessed as 3-(trifluoromethyl)-benzenesulfonamide level after 1 hr in presence of NADPH; type: ADME
[5] = Metabolic stability in rat liver microsomes assessed as compound remaining at 10 uM after 1 hr in presence of NADPH; type: ADME; conditions: read-out: Stability
Method in brief: (§2)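 Liver microsomes (rat or human) incubated with compound and NADPH for 1 h; percent of parent remaining. Table footnote gives 10 μM compound, 1 mM NADPH, 1 mg/mL protein; text gives 1 μM substrate, 1 mg/mL protein.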

Liver microsome [6] = experiment: Drug metabolism in rat liver microsomes assessed as 3-(trifluoromethyl)-benzenesulfonamide level after 1 hr in presence of NADPH; type: ADME
[7] = Metabolic stability in human liver microsomes assessed as compound remaining at 10 uM after 1 hr in presence of NADPH; type: ADME; conditions: read-out: Stability; method in brief: as §2
Rattus norvegicus [8] = experiment: Normalized AUC in rat whole blood at 3 mg/kg, po; type: ADME, organism-based; parameters: dose 3 mg/kg, route oral; conditions: in vivo
Method in brief: (§3)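 Rats dosed 3 mg/kg orally and 1 mg/kg intravenously; PK parameters derived from whole-blood concentrations. Normalized oral AUC given in μM·h·kg/mg, clearance in mL/min/kg, plus half-life and oral bioavailability.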

Rattus norvegicus [9] = experiment: Antinociceptive activity in rat inflammatory pain model assessed as reversal of CFA-induced mechanical allodynia at 30 mg/kg, po after 1 hr; type: functional
Method in brief: (§4)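 Rats given intraplantar complete Freund's adjuvant in the hind paws to induce inflammatory pain; mechanical allodynia assessed 1 and 3 h after a single oral dose. Percent reversal per rat calculated as (postdose − predose)/(preinjury − predose), averaged over n = 6 rats.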

[10] = Clearance in rat at 3 mg/kg, po and 1 mg/kg, iv; type: ADME, organism-based; conditions: in vivo; method in brief: as §3
Rattus norvegicus [11] = experiment: Antinociceptive activity in rat inflammatory pain model assessed as reversal of CFA-induced mechanical allodynia at 30 mg/kg, po after 3 hrs; type: functional; method in brief: as §4
[12] = Oral bioavailability in rat at 3 mg/kg; type: ADME, organism-based; conditions: in vivo; method in brief: as §3
Rattus norvegicus [13] = experiment: Normalized AUC in rat whole blood assessed as 3-(trifluoromethyl)-benzenesulfonamide level at 3 mg/kg, po; type: ADME, organism-based; parameters: dose 3 mg/kg, route oral; conditions: in vivo
Method in brief: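 Rats given a single 3 mg/kg oral dose of parent; whole-blood levels of parent and sulfonamide metabolite followed over time, n = 2 rats. Metabolite AUC normalized to dose (μM·h·kg/mg).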

Rattus norvegicus [14] = experiment: Antinociceptive activity in rat inflammatory pain model assessed as reversal of CFA-induced mechanical allodynia at 10 mg/kg, po after 1 hr; type: functional; method in brief: as §4
Rattus norvegicus [15] = experiment: Antinociceptive activity in rat inflammatory pain model assessed as reversal of CFA-induced mechanical allodynia at 10 mg/kg, po after 3 hrs; type: functional; method in brief: as §4

hERG (KCNH2), sequence (Q12809 whole entry): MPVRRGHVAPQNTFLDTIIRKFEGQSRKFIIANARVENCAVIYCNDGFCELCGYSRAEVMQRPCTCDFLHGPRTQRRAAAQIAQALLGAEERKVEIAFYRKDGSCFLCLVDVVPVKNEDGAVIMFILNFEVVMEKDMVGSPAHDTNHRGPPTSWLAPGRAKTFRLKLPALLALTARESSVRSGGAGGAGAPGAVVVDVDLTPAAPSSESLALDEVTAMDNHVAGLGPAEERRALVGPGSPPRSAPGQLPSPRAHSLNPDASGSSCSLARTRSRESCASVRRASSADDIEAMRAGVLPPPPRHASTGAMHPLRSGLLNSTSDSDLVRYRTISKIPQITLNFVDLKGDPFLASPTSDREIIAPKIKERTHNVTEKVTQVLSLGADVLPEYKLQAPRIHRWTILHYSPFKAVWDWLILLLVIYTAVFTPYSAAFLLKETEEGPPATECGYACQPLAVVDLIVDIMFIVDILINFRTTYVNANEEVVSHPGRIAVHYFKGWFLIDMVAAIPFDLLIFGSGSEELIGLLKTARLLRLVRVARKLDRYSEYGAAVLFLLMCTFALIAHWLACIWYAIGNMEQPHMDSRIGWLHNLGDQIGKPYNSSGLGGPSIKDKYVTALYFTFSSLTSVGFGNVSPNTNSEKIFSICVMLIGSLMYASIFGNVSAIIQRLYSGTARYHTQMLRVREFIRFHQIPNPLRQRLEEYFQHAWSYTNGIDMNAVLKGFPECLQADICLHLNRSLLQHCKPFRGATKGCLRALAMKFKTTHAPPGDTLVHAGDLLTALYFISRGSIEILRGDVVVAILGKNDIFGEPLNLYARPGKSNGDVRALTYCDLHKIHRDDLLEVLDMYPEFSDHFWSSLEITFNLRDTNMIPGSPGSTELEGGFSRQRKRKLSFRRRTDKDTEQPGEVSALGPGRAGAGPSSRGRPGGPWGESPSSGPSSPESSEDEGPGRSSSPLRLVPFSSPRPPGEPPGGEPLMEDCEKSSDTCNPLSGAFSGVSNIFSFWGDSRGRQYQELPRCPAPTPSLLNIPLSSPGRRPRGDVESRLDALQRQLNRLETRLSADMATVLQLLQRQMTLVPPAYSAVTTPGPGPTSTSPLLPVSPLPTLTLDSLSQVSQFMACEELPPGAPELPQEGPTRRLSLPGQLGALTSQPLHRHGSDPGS
CYP3A4, sequence (P08684 whole entry): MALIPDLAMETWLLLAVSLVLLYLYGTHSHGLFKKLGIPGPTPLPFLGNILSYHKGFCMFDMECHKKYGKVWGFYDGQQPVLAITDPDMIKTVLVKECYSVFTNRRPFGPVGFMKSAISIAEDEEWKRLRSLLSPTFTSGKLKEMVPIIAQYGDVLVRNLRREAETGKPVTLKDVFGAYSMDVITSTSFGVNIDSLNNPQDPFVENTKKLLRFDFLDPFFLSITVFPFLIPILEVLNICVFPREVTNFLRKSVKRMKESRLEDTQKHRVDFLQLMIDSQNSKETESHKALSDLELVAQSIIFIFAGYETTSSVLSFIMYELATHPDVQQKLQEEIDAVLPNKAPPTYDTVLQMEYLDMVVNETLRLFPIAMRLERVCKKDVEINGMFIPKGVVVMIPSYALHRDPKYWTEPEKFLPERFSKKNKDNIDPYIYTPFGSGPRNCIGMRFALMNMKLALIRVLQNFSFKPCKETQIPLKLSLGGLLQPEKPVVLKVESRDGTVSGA

SMILES | EC50 [2] [nM] | inhibition at 10 µM (CYP3A4) [%] | IC50 [3] [nM] | inhibition at 10 µM (hERG (KCNH2)) [%] | further results
CS(=O)(=O)c1ccc(C(=O)N2CCC(N(C(=O)c3cccc(C(F)(F)F)c3)C3CC3)CC2)c(OC(F)(F)F)c1 | – | – | – | – | inhibition [1]: 48%
CS(=O)(=O)c1ccc(C(=O)N2CCC(N(C3CC3)S(=O)(=O)c3cccc(C(F)(F)F)c3)CC2)c(Cl)c1 | 10800 | 78 | 290 | 32 | –
CC(C1CCN(C(=O)c2ccc(S(C)(=O)=O)cc2OC(F)(F)F)CC1)S(=O)(=O)c1cccc(C(F)(F)F)c1 (stereo in doubt; 30 en-2) | – | – | 370 | – | –
CS(=O)(=O)c1ccc(C(=O)N2CCC(CS(=O)(=O)c3cccc(C(F)(F)F)c3)CC2)c(OC(F)(F)F)c1 | – | – | 360 | – | –
CS(=O)(=O)c1ccc(F)cc1C(=O)N1CC(N(C2CC2)S(=O)(=O)c2cccc(C(F)(F)F)c2)C1 | – | – | 970 | – | –
CS(=O)(=O)c1ccc(C#N)cc1C(=O)N1CCC(N(C2CC2)S(=O)(=O)c2cccc(C(F)(F)F)c2)CC1 | 5000 | 59 | 670 | 41 | –
CS(=O)(=O)c1ccc(Cl)c(C(=O)N2CCC(N(C3CC3)S(=O)(=O)c3cccc(C(F)(F)F)c3)CC2)c1 | 2700 | 69 | 340 | 49 | –
CCN(C1CCN(C(=O)c2ccccc2OC(F)(F)F)CC1)S(=O)(=O)c1cccc(C(F)(F)F)c1 | – | – | 470 | – | Drug metabolism (Liver microsome [4]): 1.16 µM; remaining at 1 h, 10 µM [5]: 3.4%; Drug metabolism (Liver microsome [6]): 0.08 µM; remaining at 1 h, 10 µM [7]: 30%
CC(C1CCN(C(=O)c2ccc(S(C)(=O)=O)cc2OC(F)(F)F)CC1)S(=O)(=O)c1cccc(C(F)(F)F)c1 (stereo in doubt; 30 en-1) | – | – | 88 | – | –
C[C@@H]1[C@H](N(C2CC2)S(=O)(=O)c2cccc(C(F)(F)F)c2)CN1C(=O)c1cc(F)ccc1S(C)(=O)=O (racemic) | – | – | 380 | – | –
NS(=O)(=O)c1cccc(C(F)(F)F)c1 | – | – | > 10000 | – | AUC/dose (Rattus norvegicus [8]): 111 µM·kg·h/mg; Efficacy (Rattus norvegicus [9]): 53%; clearance [10]: 0.31 mL/min/kg; Efficacy (Rattus norvegicus [11]): 44%; bioavailability [12]: 46%
CS(=O)(=O)c1cc(C(F)(F)F)ccc1C(=O)N1CCC2(CCN(S(=O)(=O)c3cccc(C(F)(F)F)c3)CC2)C1 | – | – | 72 | – | AUC/dose (Rattus norvegicus [13]): 218 µM·kg·h/mg; AUC/dose (Rattus norvegicus [8]): 0.022 µM·kg·h/mg; remaining at 1 h, 10 µM [5]: 12%; remaining at 1 h, 10 µM [7]: 8.5%
CS(=O)(=O)c1ccc(F)cc1C(=O)N1CCC(N(C2CC2)S(=O)(=O)c2cccc(C(F)(F)F)c2)CC1 | – | 75 | – | – | Drug metabolism (Liver microsome [4]): 0.03 µM; Drug metabolism (Liver microsome [6]): 0.01 µM; Efficacy (Rattus norvegicus [14]): 43%; Efficacy (Rattus norvegicus [15]): 38%
CS(=O)(=O)c1ccc(C(=O)N2CCC3(CCN(S(=O)(=O)c4cccc(C(F)(F)F)c4)CC3)C2)c(C(F)(F)F)c1 | – | – | 310 | – | Drug metabolism (Liver microsome [4]): 5.13 µM; remaining at 1 h, 10 µM [5]: 3.8%; Drug metabolism (Liver microsome [6]): 0.18 µM; remaining at 1 h, 10 µM [7]: 4.2%
CS(=O)(=O)c1cc(C(F)(F)F)ccc1C(=O)N1CCC(N(C2CC2)S(=O)(=O)c2cccc(C(F)(F)F)c2)CC1 | 4300 | 78 | 27 | 43 | –
C[C@H]1[C@H](N(C2CC2)S(=O)(=O)c2cccc(C(F)(F)F)c2)CN1C(=O)c1cc(F)ccc1S(C)(=O)=O (racemic) | – | – | 430 | – | –
CC1(N(C2CC2)S(=O)(=O)c2cccc(C(F)(F)F)c2)CCN(C(=O)c2cc(F)ccc2S(C)(=O)=O)CC1 | – | – | 710 | – | Drug metabolism (Liver microsome [4]): 0.04 µM; Drug metabolism (Liver microsome [6]): 0.06 µM
CN(C1CCN(C(=O)c2ccccc2S(C)(=O)=O)CC1)S(=O)(=O)c1cccc(C(F)(F)F)c1 | – | – | 460 | – | Drug metabolism (Liver microsome [4]): 0.95 µM; remaining at 1 h, 10 µM [5]: 18%; Drug metabolism (Liver microsome [6]): 0.08 µM; remaining at 1 h, 10 µM [7]: 26%
CS(=O)(=O)c1ccc(C(=O)N2CCC(N(C3CC3)S(=O)(=O)c3cccc(C(F)(F)F)c3)CC2)c(F)c1 | 6800 | – | 350 | 78 | –
CS(=O)(=O)c1ccc(F)cc1C(=O)N1CCC(N(C2CC2)S(=O)(=O)c2cccc(C(F)(F)F)c2)C1 (racemic) | – | – | 370 | – | –
NC(=O)c1ccc(C(=O)N2CCC(N(C3CC3)S(=O)(=O)c3cccc(C(F)(F)F)c3)CC2)c(OC(F)(F)F)c1 | > 10000 | 60 | 390 | 41 | –
CS(=O)(=O)c1ccc(F)cc1C(=O)N1CCC2(CCN(S(=O)(=O)c3cccc(C(F)(F)F)c3)CC2)C1 | – | – | 190 | – | –
CS(=O)(=O)c1ccc(C(=O)N2CCC(N(C3CC3)S(=O)(=O)c3cccc(C(F)(F)F)c3)CC2)c(C(F)(F)F)c1 | 2800 | 75 | 21 | 58 | –
CS(=O)(=O)c1ccc(C(=O)N2CCC(N(C3CC3)S(=O)(=O)c3cccc(C(F)(F)F)c3)CC2)c(OC(F)(F)F)c1 | 1700 | 16 | 48 | 63 | –
C[C@H]1[C@H](N(C2CC2)S(=O)(=O)c2cccc(C(F)(F)F)c2)CN1C(=O)c1ccc(S(C)(=O)=O)cc1Cl (racemic) | – | – | 48 | – | Drug metabolism (Liver microsome [4]): 0.83 µM; AUC/dose (Rattus norvegicus [13]): 64 µM·kg·h/mg; AUC/dose (Rattus norvegicus [8]): 0.017 µM·kg·h/mg; remaining at 1 h, 10 µM [5]: 4.7%; Drug metabolism (Liver microsome [6]): 0.11 µM; remaining at 1 h, 10 µM [7]: 5.3%
CS(=O)(=O)c1cc(C#N)ccc1C(=O)N1CCC(N(C2CC2)S(=O)(=O)c2cccc(C(F)(F)F)c2)CC1 | 8400 | 86 | 450 | 66 | –
NC(=O)c1ccc(C(=O)N2CCC(N(C3CC3)S(=O)(=O)c3cccc(C(F)(F)F)c3)CC2)c(C(F)(F)F)c1 | 1900 | 61 | 760 | 32 | –
CS(=O)(=O)c1ccc(C(=O)N2CC(N(C3CC3)S(=O)(=O)c3cccc(C(F)(F)F)c3)C2)c(C(F)(F)F)c1 | – | – | 270 | – | Drug metabolism (Liver microsome [4]): 0.45 µM; remaining at 1 h, 10 µM [5]: 72%; Drug metabolism (Liver microsome [6]): 0.04 µM; remaining at 1 h, 10 µM [7]: 78%
